The full list was thinned out, with hits kept by preference.
XBP1 UPR activ: adaptive UPR (XBP1) activation; CHO-XBP1 luciferase reporter, IRE1-XBP1 UPR activation, luminescence; percent of tunicamycin response, DMSO as zero; activation, % at 20 µM; actives 0.33% (n = 330,000); AID 463104;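 active means versus positive control, 20 µM dose yields 30% or more activation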;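 further: 100% = tunicamycin at 10 µg/mL and 0% = DMSO only wells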
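Material: CHO-XBP1 cells stably carrying IRE1-XBP1-driven luciferase reporter | Medium: F12 with 10% serum | Compound dosing: 20 µM single concentration, DMSO 1% | Incubation: Overnight seeding at 37 °C, 6 h compound treatment at 37 °C | Detection: Steady-Glo luminescence read | Read-out basis: % activation of reporter signal versus tunicamycin and DMSO controls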
UPR CHOP act: activators of apoptotic arm of unfolded protein response (CHOP) | CHO-CHOP luciferase reporter, UPR activation, luminescence; percent of tunicamycin response over DMSO baseline | activation, % at 10 µM | actives 0.34% (n = 330,000) | AID 449763;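 active means at 10 µM dose, activation of 40% or more, normalized to positive control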;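 further: 100% = tunicamycin at 10 µg/mL and 0% = DMSO alone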
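Test system: CHO CHOP reporter cells. Input: 500 CHO-CHOP cells per well. Medium: F12 with 10% FBS. Technique: luciferase luminescence. Measure: percent activation relative to tunicamycin control. Dosing: 10 µM compound, 0.5% DMSO. Timing: 16-18 h cell attachment, then 6 h compound exposure, 37 °C.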
B2AR ag: human beta-2 adrenergic receptor agonism by FAP. P07550. Am2.2-beta2AR cells, FAP receptor internalization, flow cytometry. response, % (no concentration beside the values). actives 0.43% (n = 340,000). AID 504454;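 active means response above a set limit, near 3 SD of response in nonfluorescent compounds, cut at about 42% in these data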
Dynein transport: dynein cargo transport inhibition; 3617.4 mouse cells, GR-EGFP nuclear translocation imaging; test concentration mostly 20 µM; stimulated with dexamethasone, 1 µM; stronger effect = lower value; z-score, hits read low; actives 0.47% (n = 220,000); AID 1381;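 active means plate z-score of nuclear minus cytoplasmic receptor signal below a set negative limit, without overly bright fluorescence or cell loss, cut at about -3.5 in these data, passing the limit was not always enough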;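 further: z-score of nuclear minus cytoplasmic ring GR-EGFP intensity difference per well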
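Buffer or medium: tet-free, stripped-serum medium; Also added: dexamethasone, 1.0 µM final; Technique: high-content fluorescence imaging after fixation; Times: 48 h induction, 1 h compound, 30 min dex at 37 °C; Read-out: per-cell GR-EGFP intensity, nucleus versus surrounding cytoplasmic ring, well-averaged.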
CHOP inh: blocks CHOP induction under ER stress | CHO-K1 CHOP-promoter luciferase, tunicamycin-induced, 15-18 h | inhibition, % at 10 µM | actives 3.8% (n = 220,000) | AID 2732;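 active means compounds that reduced the stress-induced luciferase reporter signal by more than about 70% of percent inhibition, limit read from the data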;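 further: 0% = tunicamycin plus vehicle and 100% = wells without tunicamycin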
p-CIP stab down: compounds decreasing mouse p/CIP protein stability | Q05BA5 | F442A p/CIP-EGFP cells, EGFP fluorescence, 16 h | decrease of EGFP signal, % at 10 µM | actives 0.01% (n = 290,000);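 active means EGFP signal decrease of at least 30% at 10 µM or well 3 SD below plate mean, unless failing retest; inactive means the rest, including hits failing retest or dose response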
UPR XBP1 confirm: confirmation of adaptive unfolded protein response (XBP1) activators | shares compounds with XBP1 UPR activ | CHO-XBP1 IRE1-XBP1 luciferase reporter, luminescence | activation, % at 20 µM | actives 63% (n = 1,000) | AID 485299;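 active means reporter signal at least 30% of the positive control's activation in two or more of four replicate wells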;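 further: plate controls were DMSO negative control for no effect and tunicamycin 10 µg/mL positive control for full effect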
An asterisk follows results filed as active; . = no result given.

SMILES	XBP1 UPR activ	UPR CHOP act	B2AR ag	Dynein transport	CHOP inh	p-CIP stab down	UPR XBP1 confirm
CCOC(=O)/C=c1\s/c(=C\c2ccc(C)cc2)c(=O)n1CC(=O)NCc1ccco1	55*	0	1	-0.98	64	2	1
Clc1ccc(Oc2nc(N3CCOCC3)nc(N3CCOCC3)n2)cc1	-7	1	-4	-0.61	17	1	.
CN(C)c1ccc(/C=N/NC(=O)c2ccc(NC(=O)c3ccccc3)cc2)cc1	189*	5	-3	-1.5	50	-2	83*
O=C(Nc1ccc(N2CCCCC2)cc1)c1ccc([N+](=O)[O-])o1	-10	35	27	.	.	-7	.
CCC(=O)Nc1ccc(NC(=O)CSc2nc3cc4c(cc3cc2C)CCC4)cc1	50*	1	-8	0.38	94*	-13	40*
COCCNCC(=O)Nc1ccccc1Sc1ccccc1	0	-2	11	-0.4	-4	-3	.
COC(=O)c1c(NC(=O)c2nc3ccccc3s2)sc2c1CC(C)(C)NC2(C)C	41*	26	-5	-0.068	67	-7	48*
O=C(c1ccc(Cl)cc1)N1CCC(O)(CSc2ccccc2)CC1	-4	-1	9	.	-10	-18	.
COc1ccc(C2Nc3ccccc3NC3=C2C(=O)CC(C)(C)C3)cc1OC (stereo unspecified)	-7	2	4	.	.	-14	.
COc1ccc(/C=N/NC(=O)c2cc3c(OC)ccc(OC)c3[nH]2)cc1O	32*	1	22	.	.	-10	21
Cc1ccc(-n2nc3c(N4CCC(C(=O)NCCc5ccccc5C)CC4)nnc(C)c3c2C)cc1	39*	3	-4	.	.	-13	30*
Cc1ccc(NC(=O)c2cc(S(=O)(=O)N(C)C)ccc2N2CCCC2)cc1F	39*	13	2	.	.	-1	64*
Cc1cc(N2C(=O)C(=O)/C(=C(/O)c3ccc(F)cc3)C2c2ccc(Cl)cc2)no1 (stereo unspecified)	33*	-1	1	-0.21	55	4	2
COc1c(Cl)cc(Cl)cc1/C=N/NC(=O)c1nnn(-c2nonc2N)c1CN1CCC(C)CC1	68*	7	3	.	.	5	91*
O=c1[nH]c(CSc2nc(-c3ccccc3)cs2)nc2ccccc12	2	2	-18	0.019	24	-11	.
CCOC(=O)Nc1nc(-c2ccccc2)c(C(=O)c2ccccc2)s1	31*	0	8	0.45	44	-24	12
CCc1cc2c(=O)c(-c3cnn(-c4ccccc4)c3)c(C(F)(F)F)oc2c(CN(C)C)c1O	4	2	-7	0.71	-11	-3	.
Cc1nn(Cc2ccc(Cl)cc2Cl)c(C)c1NC(=O)NC12CC3CC(CC(C3)C1)C2	-1	1	-7	-0.46	2	-1	.
Nc1nc(-c2cc(O)ccc2[N+](=O)[O-])cc(-c2ccccc2)c1[N+](=O)[O-]	311*	36	23	.	.	-13	214*
CCC(=O)Nc1ccc(C(=O)CSc2nc3ccccc3[nH]2)cc1	4	0	-24	-1	-15	4	.
Cc1ccc2nc(/C(C#N)=C/c3ccc(O)c(O)c3)[nH]c2c1	43*	36	-144	.	.	-125	33*
Cc1cc(C(=O)NNC(=O)c2ccccc2[N+](=O)[O-])c(C)o1	59*	2	-1	.	.	.	2
CCC(=O)/C=C1/Sc2ccccc2N1CC	-2	2	10	-0.2	34	-7	.
CCCCCC1CCC(c2ccc(/C(N)=N/O)cc2)CC1 (stereo unspecified)	32*	2	10	0.58	18	0	3
CCNc1nc(NCC)n2c(SC(C(=O)Nc3cc(Cl)cc(Cl)c3)c3ccccc3)nnc2n1 (stereo unspecified)	90*	15	5	-0.34	90*	3	25
SMILES	XBP1 UPR activ	UPR CHOP act	B2AR ag	Dynein transport	CHOP inh	p-CIP stab down	UPR XBP1 confirm
O=C(C1CC1)N1CCN=C1SCc1ccccc1Cl	2	2	-31	1.7	33	-8	.
COc1ccc(N2CCN(C(=O)c3c(C)nn(-c4ccccc4)c3C)CC2)cc1	-2	-3	-9	0.35	23	-16	.
COC(=O)c1ccc(CSc2nc3ccccc3c(=O)n2-c2ccccc2)o1	35*	-2	15	0.82	30	-22	12
Cc1nccn1-c1c([N+](=O)[O-])c(=O)n(C)c2ccccc12	-3	-2	1	-0.98	6	0	.
C/C(Cl)=C\Cn1c(O)c(N=NC(N)=S)c2cc(Br)ccc21	84*	5	3	-0.2	-113	-4	120*
CSCc1c(C(=O)Nc2ccccc2N2CCOCC2)oc2ccccc12	-2	2	0	.	.	.	.
Cc1ccc(CN2C(=O)C(=O)c3cc(C)ccc32)cc1	35*	4	17	.	.	.	29*
COc1cc(CN2CCC(CO)(Cc3cccc(C(F)(F)F)c3)CC2)ccc1F	0	0	4	-0.48	13	6	.
NC(=O)CC(NC(=O)Cc1cccc2ccccc12)c1ccc(NC2CC3CCC2C3)c([N+](=O)[O-])c1 (stereo unspecified)	-2	-1	40	.	.	4	.
Cc1cc(C)c(S(=O)(=O)NNC(=O)C2CCN(Cc3ccccc3)CC2)c(C)c1	1	1	-4	-0.66	30	-15	.
O=c1[nH]c(=S)[nH]cc1Oc1ccc(Cl)cc1Cl	-2	-1	-14	-0.65	51	-1	.
CCCCC1CCC(C(=O)N(CC(C)C)c2c(N)n(CCCC)c(=O)[nH]c2=O)CC1 (stereo unspecified)	39*	32	-9	.	.	.	38*
COc1ccc(OC)c(N=c2oc3c(OC)cccc3cc2C(=O)NCc2ccco2)c1	1	3	3	.	.	-16	.
COc1ccc(C2NCCc3c2[nH]c2ccccc32)cc1COc1ccc(F)cc1 (stereo unspecified)	32*	0	15	0.93	75*	-6	39*
CCN1CCN(CC(=O)Nc2cc(C)c(C)cc2[N+](=O)[O-])CC1	0	-1	-6	0.32	6	-1	.
CCOc1ccc(NC(=O)C(CC(=O)O)Cc2ccc(C)cc2)cc1 (stereo unspecified)	-2	1	4	.	.	-9	.
O=C(NCCOc1ccc(F)cc1)C1CCC(=O)N(CCc2ccccn2)C1 (stereo unspecified)	-2	1	-5	.	.	-3	.
COc1cc(/C=C2/C(=N)N3C=CSC3=NC2=O)ccc1OCCCOc1cc(C)ccc1C	85*	-1	63*	0.37	34	-11	129*

Screens deposited in PubChem BioAssay by several laboratories.
